According to ChEMBL document CHEMBL1138592, “Pyridopyrimidine based cannabinoid-1 receptor inverse agonists: Synthesis and biological evaluation” (Bioorg Med Chem Lett, 2009):

Columns and labels:
Cannabinoid receptor 1 = Cannabinoid receptor 1 (Homo sapiens, UniProt P21554); experiment: Inverse agonist activity at human cannabinoid CB1R expressed in CHO cells assessed as effect on cAMP accumulation; format: functional, cell-based
Cannabinoid receptor 2 = Cannabinoid receptor 2 (Homo sapiens, UniProt P34972); experiment: Binding affinity to human cannabinoid CB2R expressed in CHO cells; format: cell-based
[1] = Ratio of drug level in brain to plasma in rat after 0.25 hrs; format: ADME; conditions: brain and plasma
Rattus norvegicus [2] = experiment: Antiobesity activity in high fat diet-induced obese Sprague-Dawley rat model assessed as change in body weight at 3 mg/kg, po after 18 hrs of last dose relative to control; format: functional
[3] = Half life in rat; format: ADME, organism-based; conditions: in vivo
Rattus norvegicus [4] = experiment: Antiobesity activity in high fat diet-induced obese Sprague-Dawley rat model assessed as suppression of food intake at 3 mg/kg, po after 18 hrs of last dose relative to control; format: functional
[5] = Half life in monkey; format: ADME, organism-based, Macaca mulatta; conditions: rhesus monkey, in vivo
Summary of the method: (§1)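 Pharmacokinetic study in rhesus macaque. Reported parameters are bioavailability F (%), half-life T1/2 (h) and plasma clearance Clp (mL/min/kg).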

[6] = Plasma clearance in rat; format: ADME, organism-based
[7] = Plasma clearance in dog; format: ADME, organism-based, Canis lupus familiaris
[8] = Half life in dog; format: ADME, organism-based, Canis lupus familiaris; conditions: in vivo
[9] = Bioavailability in rat; format: ADME, organism-based; conditions: in vivo
[10] = Bioavailability in dog; format: ADME, organism-based, Canis lupus familiaris; conditions: in vivo
[11] = Bioavailability in monkey; format: ADME, organism-based, Macaca mulatta; conditions: rhesus monkey, in vivo; summary of the method: as §1
[12] = Plasma clearance in monkey; format: ADME, organism-based, Macaca mulatta; conditions: rhesus monkey; summary of the method: as §1
Rattus norvegicus [13] = experiment: Antiobesity activity in diet-induced obese Sprague-Dawley rat model assessed as suppression of overnight body weight change at 3 mg/kg, po administered 1 hr before dark cycle for 14 days measured after 18 hrs of last dose; format: functional
Rattus norvegicus [14] = experiment: Antiobesity activity in diet-induced obese Sprague-Dawley rat model assessed as suppression of overnight food intake at 3 mg/kg, po administered 1 hr before dark cycle for 14 days measured after […] of last dose; format: functional
[15] = Ratio of drug level in brain to plasma in rat after 4 hrs; format: ADME; conditions: brain and plasma
Rattus norvegicus [16] = experiment: Antiobesity activity in high fat diet-induced obese Sprague-Dawley rat model assessed as change in overnight body weight at 10 mg/kg, po after 18 hrs; format: functional
Rattus norvegicus [17] = experiment: Antiobesity activity in high fat diet-induced obese Sprague-Dawley rat model assessed as suppression of food intake at 10 mg/kg, po after 18 hrs; format: functional

Chain of Cannabinoid receptor 2 (P34972 whole entry): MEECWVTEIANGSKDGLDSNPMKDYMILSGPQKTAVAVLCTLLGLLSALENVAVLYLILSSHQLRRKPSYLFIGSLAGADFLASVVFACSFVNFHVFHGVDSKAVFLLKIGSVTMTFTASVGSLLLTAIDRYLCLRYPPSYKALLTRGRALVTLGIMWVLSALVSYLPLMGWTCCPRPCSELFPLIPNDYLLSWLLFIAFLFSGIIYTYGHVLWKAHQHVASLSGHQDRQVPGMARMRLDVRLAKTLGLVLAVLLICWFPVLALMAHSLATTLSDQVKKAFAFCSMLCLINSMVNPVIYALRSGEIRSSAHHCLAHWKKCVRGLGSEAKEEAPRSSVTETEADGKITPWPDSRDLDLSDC
Chain of Cannabinoid receptor 1 (P21554 whole entry): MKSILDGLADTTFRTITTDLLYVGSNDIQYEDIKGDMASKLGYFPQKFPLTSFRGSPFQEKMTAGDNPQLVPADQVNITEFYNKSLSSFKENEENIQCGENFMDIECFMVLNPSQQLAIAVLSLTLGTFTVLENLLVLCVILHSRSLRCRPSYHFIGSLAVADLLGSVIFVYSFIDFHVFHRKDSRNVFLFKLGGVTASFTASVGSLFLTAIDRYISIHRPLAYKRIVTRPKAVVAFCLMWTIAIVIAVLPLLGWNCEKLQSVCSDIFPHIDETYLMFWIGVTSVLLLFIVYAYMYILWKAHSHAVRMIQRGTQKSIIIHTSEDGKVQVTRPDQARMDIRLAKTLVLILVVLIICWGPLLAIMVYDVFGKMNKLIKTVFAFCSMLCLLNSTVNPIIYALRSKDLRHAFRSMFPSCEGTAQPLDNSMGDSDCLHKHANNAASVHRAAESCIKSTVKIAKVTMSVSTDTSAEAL

Compound | IC50 (Cannabinoid receptor 1) [nM] | IC50 (Cannabinoid receptor 2) [nM] | other results
CC(C)c1nc2nc(-c3ccccc3Cl)c(-c3ccc(Cl)cc3)cc2c(=O)[nH]1 | 130 | 7300 | 
CC(=O)Nc1c(C(C)=O)c(=O)n(C)c2nc(-c3ccc(Cl)cc3Cl)c(-c3ccc(Cl)cc3)cc12 [NAPHTHYRIDINONE] |  |  | Kp at 0.25 h [1]: 0.9; Activity (Rattus norvegicus [2]): -4 g; half-life [3]: > 8 h; Activity (Rattus norvegicus [4]): 68%
CC(C)(C)c1nc2nc(-c3ccc(Cl)cc3Cl)c(-c3ccc(Cl)cc3)cc2c(=O)[nH]1 | 6 | 5500 | Activity (Rattus norvegicus [2]): 1 g; Activity (Rattus norvegicus [4]): 21%
CC(C)(C)c1nc2nc(-c3ccccc3C#N)c(-c3ccc(Cl)cc3)cc2c2n[nH]c(=O)n12 | 3.2 | 2400 | Activity (Rattus norvegicus [2]): -2 g; Activity (Rattus norvegicus [4]): 25%
CC(C)(C)c1nc2nc(-c3ccccc3Cl)c(-c3ccc(C#N)cc3)cc2c2n[nH]c(=O)n12 | 5.9 | 18000 | half-life [5]: 9.9 h; Activity (Rattus norvegicus [2]): -5 g; clearance [6]: 4 mL/min/kg; half-life [3]: 3.5 h; clearance [7]: 24 mL/min/kg; half-life [8]: 7.4 h; bioavailability [9]: 53%; bioavailability [10]: 2.1%; bioavailability [11]: 9.7%; clearance [12]: 5.3 mL/min/kg; Activity (Rattus norvegicus [4]): 36%
CC(C)c1nc(OCc2ncon2)c2cc(-c3ccc(Cl)cc3)c(-c3ccccc3Cl)nc2n1 | 1.1 | 6300 | 
CC(C)c1nc2nc(-c3ccccc3Cl)c(-c3ccc(Cl)cc3)cc2c(=O)n1Cc1ncon1 | 82 | 9800 | 
CC(C)(C)Nc1nc(C(C)(C)C)nc2nc(-c3ccccc3Cl)c(-c3ccc(Cl)cc3)cc12 | 2.7 | > 2000 | 
CC(C)(C)c1nc(N2CCNCC2)c2cc(-c3ccc(Cl)cc3)c(-c3ccccc3Cl)nc2n1 | 1.9 | 1800 | 
C[C@H](NC(=O)C(C)(C)Oc1ccc(C(F)(F)F)cn1)[C@@H](Cc1ccc(Cl)cc1)c1cccc(C#N)c1 [TARANABANT] |  |  | Activity (Rattus norvegicus [13]): -10 g; Activity (Rattus norvegicus [14]): 49%
CC(C)(C)c1nc2nc(-c3ccccc3Cl)c(-c3ccc(Cl)cc3)cc2c2n[nH]c(=O)n12 | 1.9 | 3800 | Kp at 0.25 h [1]: 0.14; Activity (Rattus norvegicus [2]): -9 g; clearance [6]: 12 mL/min/kg; half-life [3]: 5.6 h; bioavailability [9]: 33%; Kp at 4 h [15]: 0.59; Activity (Rattus norvegicus [4]): 50%
Cc1nc(N)c2cc(-c3ccc(Cl)cc3)c(-c3ccccc3Cl)nc2n1 | 1500 | 1100 | 
CC(C)c1nc(N)c2cc(-c3ccc(Cl)cc3)c(-c3ccccc3Cl)nc2n1 | 190 | > 2000 | 
CC(C)(C)c1nc(N)c2cc(-c3ccc(Cl)cc3)c(-c3ccc(Cl)cc3Cl)nc2n1 |  | 5200 | 
O=c1[nH]c(-c2ccc(Cl)cc2)nc2nc(-c3ccccc3Cl)c(-c3ccc(Cl)cc3)cc12 | 59 | > 2000 | 
Nc1nc(-c2ccc(Cl)cc2)nc2nc(-c3ccccc3Cl)c(-c3ccc(Cl)cc3)cc12 | 16 | > 2000 | 
CC(C)(C)c1nc(-c2ccc(F)cc2)c2cc(-c3ccc(Cl)cc3)c(-c3ccccc3Cl)nc2n1 | 0.63 | 9830 | 
N#Cc1cc(-c2ccc(Cl)cc2)c(-c2ccc(Cl)cc2Cl)nc1Oc1ccc(F)c(F)c1 |  |  | Activity (Rattus norvegicus [16]): -8 g; Activity (Rattus norvegicus [17]): 48%
CC(C)(C)c1nc(NCC(F)(F)CO)c2cc(-c3ccc(Cl)cc3)c(-c3ccccc3Cl)nc2n1 | 9.5 | > 2000 | Activity (Rattus norvegicus [2]): -4 g; Activity (Rattus norvegicus [4]): 39%
CCN(CC)C(=O)c1nc(NC(C)C)c2cc(-c3ccc(Cl)cc3)c(-c3ccccc3Cl)nc2n1 | 150 | 12000 | 
CCN(CC)c1nc(C(C)(C)C)nc2nc(-c3ccccc3Cl)c(-c3ccc(Cl)cc3)cc12 | 2.2 | 2700 | 
CC(C)Nc1nc(C(C)(C)C)nc2nc(-c3ccccc3Cl)c(-c3ccc(Cl)cc3)cc12 | 4.1 | > 2000 | 
Cc1nc(O)c2cc(-c3ccc(Cl)cc3)c(-c3ccccc3Cl)nc2n1 | 2500 | > 2000 | 

Continued, in another order:

IC50 (Cannabinoid receptor 1) [nM] | IC50 (Cannabinoid receptor 2) [nM] | Compound | other results
7.4 | 8600 | CC(C)(C)c1nc2nc(-c3ccccc3Cl)c(-c3ccc(Cl)cc3)cc2c(=O)[nH]1 | 
100 | 18000 | CC(C)(C)c1nc2nc(-c3ccccc3Cl)c(-c3cnccc3C#N)cc2c2n[nH]c(=O)n12 | 
40 | 4900 | CC(C)(C)c1nc(N)c2cc(-c3ccc(Cl)cc3)c(-c3ccccc3Cl)nc2n1 | 
34 | 2700 | CC(C)(C)c1nc2nc(-c3ccccc3Cl)c(-c3cccc(Cl)c3)cc2c2n[nH]c(=O)n12 | 
8.5 | 1800 | CN(C)c1nc(C(C)(C)C)nc2nc(-c3ccccc3Cl)c(-c3ccc(Cl)cc3)cc12 | 
 | 5800 | CC(=O)c1ccc(-c2cc3c(nc2-c2ccccc2Cl)nc(C(C)(C)C)n2c(=O)[nH]nc32)cc1 | 
1.1 | 9200 | CC(C)(C)c1nc2nc(-c3ccccc3Cl)c(-c3ccc(C(F)(F)F)cc3)cc2c2n[nH]c(=O)n12 | 
8 | 3400 | CC(C)(C)c1nc2nc(-c3ccccc3Cl)c(-c3ccc(Cl)cc3)cc2c2nncn12 | 
7.5 | 8400 | COc1nc(C(C)(C)C)nc2nc(-c3ccccc3Cl)c(-c3ccc(Cl)cc3)cc12 | 
3 | 891 | COc1ccc(-c2cc3c(nc2-c2ccccc2Cl)nc(C(C)(C)C)n2c(=O)[nH]nc32)cc1 | 
28 | 770 | CN(C)c1ccc(-c2cc3c(nc2-c2ccccc2Cl)nc(C(C)(C)C)n2c(=O)[nH]nc32)cc1 | 
 | 19000 | CC(C)(C)c1nc2nc(-c3ccc(C#N)cc3Cl)c(-c3ccc(Cl)cc3)cc2c2n[nH]c(=O)n12 | 
